In ChEMBL document CHEMBL1177786, “Synthesis of novel beta-carbolines with efficient DNA-binding capacity and potent cytotoxicity” (Bioorg Med Chem Lett, 2010) one finds IC50, Activity and ΔTm data, which are given here for two compounds.

The subject of one experiment is OS-RC-2. Kind of experiment: Cytotoxicity against human OS-RC2 cells by MTT assay. In kind it is functional, cell-based. An outline of the steps:
(§1)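 MTT assay in human tumour lines. IC50 is the compound concentration giving a 50% drop in optical density relative to untreated cells. Values are means of three independent determinations.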
Background: Tetrazolium assays rely on reduction of a dye to a coloured formazan, in cell work by metabolically active cells.

In the next experiment the test system is CWR22R. Kind of experiment: Cytotoxicity against human 22Rv1 cells by MTT assay. In kind it is functional, cell-based. Summed up: as §1
Another experiment has as its system MCF7. The experiment in a line: Cytotoxicity against human MCF7 cells by MTT assay. In kind it is functional, cell-based. An outline of the steps: as §1
In experiment [1] the test system is Calf thymus DNA. The experiment in a line: Binding affinity to calf thymus DNA at pH 7.4 by UV-vis spectroscopy. In kind it is nucleic-acid assay. The note with it: Bos taurus. An outline of the steps: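 UV absorption spectra recorded in PE buffer (1 mM Na₂HPO₄, 0.1 mM EDTA, pH 7.4) with CT-DNA increasing from 0.0 to 0.2 mM. Quartz cells with 10 mm path, room temperature.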

In experiment [2] the test system is Calf thymus DNA. The experiment in a line: Binding affinity to calf thymus DNA assessed as change in melting temperature at drug/DNA ratio 0.2 at pH 7.4. In kind it is nucleic-acid assay. The note with it: Bos taurus. An outline of the steps:
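Thermal denaturation of calf thymus DNA in PE buffer (1 mM Na₂HPO₄, 0.1 mM EDTA, pH 7.4), drug/DNA ratio 0.2; ΔTm taken as Tm of drug–DNA complex minus Tm of DNA alone.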

Experiment [3] deals with Calf thymus DNA. Kind of experiment: Binding affinity to calf thymus DNA assessed as fluorescence quenching at 10 uM by spectrofluorimeter analysis. In kind it is nucleic-acid assay. The note with it: Bos taurus. An outline of the steps:
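Compound held fixed at […] in PE buffer (1 mM Na₂HPO₄, 0.1 mM EDTA, pH 7.4), titrated with CT-DNA. Fluorescence quenching recorded on a spectrofluorometer, excitation 372 nm.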

A further experiment deals with 769-P. The experiment in a line: Cytotoxicity against human 769-P cells by MTT assay. In kind it is functional, cell-based. Summed up: as §1
The subject of another experiment is KB. The experiment in a line: Cytotoxicity against human KB cells by MTT assay. In kind it is functional, cell-based. An outline of the steps:
as §1

Experiment [4] can be described thus: Cytotoxicity against human BCG823 cells by MTT assay. In kind it is functional, cell-based. An outline of the steps:
as §1

A further experiment concerns 786-0. Kind of experiment: Cytotoxicity against human 786-0 cells by MTT assay. In kind it is functional, cell-based. Summed up:
as §1

A further experiment relates to HepG2. Kind of experiment: Cytotoxicity against human HepG2 cells by MTT assay. In kind it is functional, cell-based. Summed up: as §1
In a further experiment the test system is A-375. The experiment in a line: Cytotoxicity against human A375 cells by MTT assay. In kind it is functional, cell-based. An outline of the steps: as §1
The next experiment relates to HT-29. Kind of experiment: Cytotoxicity against human HT-29 cells by MTT assay. In kind it is functional, cell-based. Summed up:
as §1

Molecules are shown by their SMILES. Calls of active or inactive are those of the source. No cut-off for these calls is given here.

A word on the IC50: it is the concentration that gives 50% inhibition. Low readings indicate greater potency, high ones weaker potency. Usually ΔTm stands for the change in melting temperature against a reference sample. As to `CCN(CC)CCCNCc1cc2c(cn1)[nH]c1ccccc12`, the IC50 with OS-RC-2 was 67.4 µM; in the experiment on CWR22R it was above 100 µM; in the experiment with MCF7, above 100 µM; with 769-P it was 75.3 µM; in the experiment with KB, above 100 µM; in [4] it was above 100 µM. Besides, the IC50 with 786-0 is above 100 µM; with HepG2 it was 93.7 µM; with A-375 it was above 100 µM; in the experiment with HT-29 it was above 100 µM. Also, the outcome in the experiment with Calf thymus DNA [1] and in the experiment on Calf thymus DNA [3] was Active. Moreover, in the experiment with Calf thymus DNA [2], the thermal shift (ΔTm) was found to be 12.6 °C.
As to `CCN(CC)CCCNCc1cc2c3ccccc3n(CCCc3ccccc3)c2cn1`, the IC50 in the experiment with OS-RC-2 was found to be 13.1 µM; in the experiment on CWR22R it was 7.7 µM; in the experiment on MCF7, 13.8 µM; in the experiment on 769-P, 5.1 µM; with KB it was 4.8 µM; in experiment [4] it was 7.4 µM. For the same compound, the IC50 in the experiment on 786-0 worked out at 8.3 µM; in the experiment on HepG2, 3.8 µM; in the experiment on A-375, 8.9 µM; with HT-29 it was 2.6 µM. The result with Calf thymus DNA [1] and in the experiment on Calf thymus DNA [3] was Active. The ΔTm with Calf thymus DNA [2] was found to be 18.8 °C.
